Reference: ChEMBL document CHEMBL4808168, “The Discovery of Two Novel Classes of 5,5-Bicyclic Nucleoside-Derived PRMT5 Inhibitors for the Treatment of Cancer” (J Med Chem, 2021)
Values after ≈ are worked out from the molar mass of the structure shown.

Columns and labels:
[1] = Unbound clearance in rat; type: ADME; conditions: in vivo
[2] = Unbound volume of distribution in rat; type: ADME; conditions: in vivo
[3] = Oral bioavailability in rat; type: ADME, organism-based; conditions: in vivo
[4] = Plasma clearance in rat; type: ADME
[5] = Solubility of the compound in […] at pH 2 at 200 uM incubated for 24 hrs by UV-vis detection based HPLC analysis; type: physicochemical
In short: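 10 mM DMSO stock added to 10 mM potassium phosphate buffer at pH 2 or pH 7, or FaSSIF pH 6.5, to 200 μM total; 24 h equilibration, filtration, then reverse-phase HPLC with UV–vis detection.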

[6] = molecular target: Protein arginine N-methyltransferase 5 (Homo sapiens, UniProt O14744); test: Inhibition of PRMT5 (unknown origin) assessed as inhibition of symmetric dimethylation of arginine incubated for 3 days by fluorescence based cellular target engagement assay
In short: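 MCF-7 cells (4000/well, collagen-coated plates) in EMEM with 0.01 mg/mL insulin and 10% FBS; 10-point 1:3 titration from 10,000 nM; 3 days at 37 °C/5% CO2; fixed, permeabilized, anti-SDMA antibody, then Alexa488 anti-rabbit IgG plus Hoechst; nuclear fluorescence by high-content imaging versus DMSO; EC50 by four-parameter robust fit.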

[7] = MRT in rat; type: ADME; conditions: in vivo
[8] = Solubility of the compound in FaSSIF at pH 7 at 200 uM incubated for 24 hrs by UV-vis detection based HPLC analysis; type: physicochemical
Z-138 = test: Antiproliferative activity against human Z138 cells incubated for 10 days by cell titer-glo assay; type: functional, cell-based; conditions: Z-138, 240 h

Sequence of Protein arginine N-methyltransferase 5 (O14744 whole entry): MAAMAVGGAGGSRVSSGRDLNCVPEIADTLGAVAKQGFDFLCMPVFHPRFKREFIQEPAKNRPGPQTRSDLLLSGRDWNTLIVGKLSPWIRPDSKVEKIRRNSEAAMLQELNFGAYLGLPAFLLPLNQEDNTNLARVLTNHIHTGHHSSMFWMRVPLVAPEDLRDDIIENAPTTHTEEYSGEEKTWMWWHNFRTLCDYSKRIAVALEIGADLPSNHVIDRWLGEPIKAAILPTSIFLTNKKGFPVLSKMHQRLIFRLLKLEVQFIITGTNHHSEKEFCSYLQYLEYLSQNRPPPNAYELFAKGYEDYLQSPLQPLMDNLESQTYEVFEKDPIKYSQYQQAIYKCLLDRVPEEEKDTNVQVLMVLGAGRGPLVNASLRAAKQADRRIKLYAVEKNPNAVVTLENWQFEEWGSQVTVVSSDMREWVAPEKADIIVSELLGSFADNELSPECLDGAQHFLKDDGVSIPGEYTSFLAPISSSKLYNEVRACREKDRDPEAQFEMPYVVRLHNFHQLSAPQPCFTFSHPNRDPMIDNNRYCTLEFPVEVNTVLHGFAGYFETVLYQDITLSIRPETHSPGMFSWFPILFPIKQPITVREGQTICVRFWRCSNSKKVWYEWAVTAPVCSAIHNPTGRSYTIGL

Row | CL free [1] [mL/min/kg] | Vdu [2] [L/kg] | bioavailability [3] [%] | clearance [4] [mL/min/kg] | solubility at 24 h, 200 µM [5] [µM] | EC50 [6] [nM] | MRT [7] [h] | solubility at 24 h, 200 µM [8] [µM] | SMILES | EC50 (Z-138) [nM]
1 | 1559 | 136 | 10 | 15 | 147 (≈ 74.9 µg/mL) | 2.9 | 1.6 | 20 (≈ 10.2 µg/mL) | Nc1nc2cc(C[C@@H]3CC[C@@]4(O)[C@@H]3C[C@@H](n3ccc5c(N)ncnc53)[C@@H]4O)ccc2cc1Br | 6.9
2 | 1045 | 79 | 8 | 46 | 159 (≈ 74.2 µg/mL) | 1.2 | 1.3 | 60 (≈ 28 µg/mL) | Nc1nc2cc(C[C@@H]3CC[C@@]4(O)[C@@H]3O[C@@H](n3ccc5c(N)ncnc53)[C@@H]4O)ccc2cc1Cl | 3.2
3 | 351 | 20 | 51 | 32 | 159 (≈ 71.5 µg/mL) | 14 | 1 | 118 (≈ 53 µg/mL) | Cc1ncnc2c1ccn2[C@@H]1O[C@@H]2[C@H](Cc3ccc4cc(F)c(N)nc4c3)CC[C@]2(O)[C@H]1O | 23
4 | – | – | – | – | – | 5.3 | – | – | Nc1nc2cc(C[C@@H]3CC[C@@]4(O)[C@@H]3O[C@@H](n3ccc5c(C6CC6)ncnc53)[C@@H]4O)ccc2cc1Br | 67
5 | 1337 | 116 | 11 | 31 | 151 (≈ 79.3 µg/mL) | 3.2 | 1.5 | 21 (≈ 11 µg/mL) | Cc1nc(N)c2ccn([C@@H]3O[C@@H]4[C@H](Cc5ccc6cc(Br)c(N)nc6c5)CC[C@]4(O)[C@H]3O)c2n1 | 6.4
6 | 844 | 80 | 30 | 40 | 156 (≈ 73.1 µg/mL) | 2.8 | 1.6 | 110 (≈ 51.5 µg/mL) | Nc1nc2cc(C[C@@H]3CC[C@@]4(O)[C@@H]3O[C@@H](n3ccc5c(N)ncnc53)[C@@H]4O)c(F)cc2cc1F | 20
7 | 940 | 82 | 10 | 25 | 162 (≈ 82.8 µg/mL) | 1.3 | 1.5 | 35 (≈ 17.9 µg/mL) | Nc1nc2cc(C[C@@H]3CC[C@@]4(O)[C@@H]3O[C@@H](n3ccc5c(N)ncnc53)[C@@H]4O)ccc2cc1Br | 1.7
8 | 900 | 52 | 20 | 31 | – | 9.9 | 1 | – | CNc1ncnc2c1ccn2[C@@H]1O[C@@H]2[C@H](Cc3ccc4cc(Br)c(N)nc4c3)CC[C@]2(O)[C@H]1O | 16
9 | 412 | 34 | 2 | 22 | 158 (≈ 74.1 µg/mL) | 1.2 | 1.4 | < 1 | Nc1nc2cc(O[C@H]3CC[C@@]4(O)[C@@H]3O[C@@H](n3ccc5c(N)ncnc53)[C@@H]4O)ccc2cc1Cl | 7.5
10 | 523 | 24 | – | 106 | 151 (≈ 67.4 µg/mL) | 3.2 | 0.8 | 137 (≈ 61.2 µg/mL) | Cc1cc2ccc(C[C@@H]3CC[C@@]4(O)[C@@H]3O[C@@H](n3ccc5c(N)ncnc53)[C@@H]4O)cc2nc1N | 0.77
11 | 3143 | 222 | 68 | 12 | 163 (≈ 86 µg/mL) | 5.3 | 1.2 | 14 (≈ 7.38 µg/mL) | CNc1ncnc2c1ccn2[C@@H]1O[C@@H]2[C@@H](Oc3ccc4cc(Br)c(N)nc4c3)CC[C@]2(O)[C@H]1O | 23
12 | 289 | 11 | – | 49 | 158 (≈ 71.5 µg/mL) | 0.9 | 0.6 | < 1 | Nc1nc2cc(O[C@H]3CC[C@@]4(O)[C@@H]3O[C@@H](n3ccc5c(N)ncnc53)[C@@H]4O)ccc2cc1F | 27
13 | 1029 | 111 | 28 | 18 | 163 (≈ 73.4 µg/mL) | 2.3 | 1.3 | 142 (≈ 64 µg/mL) | Nc1nc2cc(C[C@@H]3CC[C@@]4(O)[C@@H]3O[C@@H](n3ccc5c(N)ncnc53)[C@@H]4O)ccc2cc1F | 8.3
14 | – | – | – | – | – | > 10 | – | – | Nc1nc2cc(O[C@@H]3CC[C@@]4(O)[C@@H]3O[C@@H](n3ccc5c(N)ncnc53)[C@@H]4O)ccc2cc1Br | > 10
15 | – | – | – | – | – | 11 | – | – | Cc1ncnc2c1ccn2[C@@H]1C[C@@H]2[C@@H](Cc3ccc4cc(F)c(N)nc4c3)CC[C@]2(O)[C@H]1O | 63
16 | 648 | 68 | – | 101 | 181 (≈ 78.1 µg/mL) | 9.9 | 1.7 | 164 (≈ 70.8 µg/mL) | Cc1ncnc2c1ccn2[C@@H]1O[C@@H]2[C@H](Cc3ccc4ccc(N)nc4c3)CC[C@]2(O)[C@H]1O | < 0.5
17 | – | – | – | – | – | 32 | – | – | Nc1nc2cc(O[C@H]3CC[C@@]4(O)[C@@H]3O[C@@H](n3ccc5cncnc53)[C@@H]4O)ccc2cc1Br | 20
18 | 349 | 28 | 10 | 49 | 128 (≈ 65.7 µg/mL) | 1.2 | 1.8 | < 1 | Nc1nc2cc(O[C@H]3CC[C@@]4(O)[C@@H]3O[C@@H](n3ccc5c(N)ncnc53)[C@@H]4O)ccc2cc1Br | 3.7
19 | 424 | 83 | 64 | 21 | 184 (≈ 85.4 µg/mL) | 0.87 | 1.7 | 22 (≈ 10.2 µg/mL) | Cc1ncnc2c1ccn2[C@@H]1C[C@@H]2[C@H](Cc3ccc4cc(Cl)c(N)nc4c3)CC[C@]2(O)[C@H]1O | 2.2
20 | 345 | 30 | – | 16 | 152 (≈ 68.6 µg/mL) | 38 | 1.5 | 116 (≈ 52.4 µg/mL) | Cc1ncnc2c1ccn2[C@@H]1O[C@@H]2[C@@H](Oc3ccc4cc(F)c(N)nc4c3)CC[C@]2(O)[C@H]1O | 172
21 | 835 | 143 | 74 | 13 | 199 (≈ 101 µg/mL) | 1.1 | 1.5 | 14 (≈ 7.12 µg/mL) | Cc1ncnc2c1ccn2[C@@H]1C[C@@H]2[C@H](Cc3ccc4cc(Br)c(N)nc4c3)CC[C@]2(O)[C@H]1O | 1.6
22 | 710 | 59 | 71 | 8 | 160 (≈ 74.9 µg/mL) | 4 | 1.4 | 2 (≈ 0.936 µg/mL) | Cc1ncnc2c1ccn2[C@@H]1O[C@@H]2[C@@H](Oc3ccc4cc(Cl)c(N)nc4c3)CC[C@]2(O)[C@H]1O | 24
23 | – | – | – | – | – | 21 | – | – | Cc1ncnc2c1ccn2[C@@H]1O[C@@H]2[C@@H](Cc3ccc4cc(Cl)c(N)nc4c3)CC[C@]2(O)[C@H]1O | 26
24 | 541 | 34 | 24 | 60 | 158 (≈ 74 µg/mL) | 4.6 | 1 | 114 (≈ 53.4 µg/mL) | Nc1nc2cc(C[C@@H]3CC[C@@]4(O)[C@@H]3O[C@@H](n3cc(F)c5c(N)ncnc53)[C@@H]4O)ccc2cc1F | 5.6
25 | 667 | 43 | 41 | 24 | 148 (≈ 69 µg/mL) | 2.5 | 1.1 | 29 (≈ 13.5 µg/mL) | Cc1ncnc2c1ccn2[C@@H]1O[C@@H]2[C@H](Cc3ccc4cc(Cl)c(N)nc4c3)CC[C@]2(O)[C@H]1O | 6.9
26 | 2163 | 148 | 46 | 27 | 186 (≈ 94.9 µg/mL) | < 0.5 | 1.1 | 21 (≈ 10.7 µg/mL) | Cc1ncnc2c1ccn2[C@@H]1O[C@@H]2[C@H](Cc3ccc4cc(Br)c(N)nc4c3)CC[C@]2(O)[C@H]1O | 1.4
27 | 430 | 54 | 29 | 25 | 171 (≈ 80.1 µg/mL) | 1.7 | 2.1 | 83 (≈ 38.9 µg/mL) | Nc1nc2cc(C[C@@H]3CC[C@@]4(O)[C@@H]3O[C@@H](n3ccc5c(N)ncnc53)[C@@H]4O)cc(F)c2cc1F | 5.6
